Reference: ChEMBL document CHEMBL1145814, “Antiretroviral activity of semisynthetic derivatives of glycopeptide antibiotics” (J Med Chem, 2003)
Values after ≈ are worked out from the molar mass of the structure shown.

Columns and labels:
MOLT-4 = assay: Inhibitory concentration of compound against proliferation of human T-lymphocytic cells MOLT-4/C8 was determined; assay type: functional, cell-based
Outline: (§1)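 (5–7.5) × 10^4 cells per well were incubated with test compound at 37 °C in a humidified CO2 atmosphere. L1210 murine leukemia cells grew for 48 h, and CEM and Molt4/clone 8 human lymphocytes grew for 72 h. Cells were then counted with a Coulter counter. IC50 is the concentration inhibiting proliferation by 50%.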

L1210 = assay: Inhibitory concentration of compound against proliferation of murine lukemia cells L1210 was determined; assay type: functional, cell-based; details: Mus musculus; outline: as §1
CCRF-CEM = assay: Inhibitory concentration against proliferation of human T-lymphocytic (CEM) cells; assay type: functional, cell-based; details: Homo sapiens, CCRF-CEM; outline: as §1
[1] = test system: Human immunodeficiency virus 2; assay: Concentration required to protect human T-lymphocytic cells against the cytopathogenicity of HIV-2; assay type: functional, organism-based; details: Human immunodeficiency virus 2
[2] = test system: Human immunodeficiency virus 1; assay: Effective concentration of compound required to protect human T-lymphocytic cells against the cytopathogenicity of HIV-1; assay type: functional, organism-based; details: Human immunodeficiency virus 1
Mus musculus [3] = species on record: Mus musculus; assay: Effective concentration of compound required to protect C3H/3T3 embryo murine fibroblasts against the MSV induced transformation; assay type: functional, organism-based; details: Mus musculus, C3H/3T3
Outline: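 Monolayer murine embryo fibroblast C3H/3T3 cultures were infected with Moloney murine sarcoma virus at 75 focus-forming units and cultured with test compound. Transformation was examined microscopically on day 6 postinfection. EC50 is the concentration protecting cells against MSV-induced transformation by 50%.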

Mus musculus [4] = species on record: Mus musculus; assay: Minimal inhibitory concentration required to cause a microscopic detectable alteration of C3H/3T3 embryo murine fibroblast cell morphology; assay type: functional
Outline: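 Uninfected C3H/3T3 murine embryo fibroblast cultures were exposed to test compound and checked microscopically for changes in cell morphology. The MIC is the concentration causing a microscopically detectable alteration of morphology.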

SMILES | IC50 (MOLT-4) | IC50 (L1210) | IC50 (CCRF-CEM) | EC50 [1] | EC50 [2] | EC50 (Mus musculus [3]) | MIC (Mus musculus [4])
CCCCCCCCCCNCc1c(O)cc2c(c1O)-c1cc(ccc1O)C1NC(=O)C3NC(=O)C4NC(=O)C(Cc5ccc(c(Cl)c5)Oc5cc3cc(c5O)Oc3ccc(cc3Cl)C(O)C(NC1=O)C(=O)N[C@H]2C(=O)NCCCN(C)C)NC(=O)C(N)c1ccc(O)c(c1)Oc1cc(O)cc4c1 (stereo not given in full) | > 100 µM | 48 µM | > 100 µM | 6.1 µM | 1.4 µM |  | 
CCCCCCCCCCNC(=O)[C@H]1NC(=O)[C@H]2NC(=O)[C@H](NC(=O)[C@@H]3NC(=O)[C@H](CC(N)=O)NC(=O)[C@H](NC(=O)[C@@H](CC(C)C)NC)[C@H](O)c4ccc(c(Cl)c4)Oc4cc3cc(c4O[C@@H]3O[C@H](CO)[C@@H](O)[C@H](O)[C@H]3O[C@H]3C[C@](C)(N)[C@@H](O)[C@H](C)O3)Oc3ccc(cc3)[C@H]2O[C@H]2C[C@](C)(N)[C@@H](O)[C@H](C)O2)c2ccc(O)c(c2)-c2c(O)cc(O)cc21 | 21 µM | 29 µM | 9.4 µM | > 10 µM | > 10 µM |  | 
NC(=O)CC1NC(=O)C(N)C(O)c2ccc(c(Cl)c2)Oc2cc3cc(c2O)Oc2ccc(cc2)C(O)C2NC(=O)C(NC(=O)C3NC1=O)c1ccc(O)c(c1)-c1c(cc(O)c(CNC3C4CC5CC(C4)CC3C5)c1O)[C@H](C(=O)O)NC2=O (stereo not given in full) |  |  | > 250 µM | 40 µM | 22 µM | 47 µM | > 100 µM
O=C1NC2C(=O)NC3C(=O)NC4C(=O)NC(C(=O)N[C@@H](C(=O)O)c5cc(O)cc(O)c5-c5cc4ccc5O)C(O)c4ccc(c(Cl)c4)Oc4cc3cc(c4O)Oc3ccc(cc3Cl)CC1NC(=O)C(/N=C(\S)Nc1ccccc1)c1ccc(O)c(c1)Oc1cc(O)cc2c1 (stereo not given in full) |  |  | 220 µM | 8 µM | 6 µM | 7.5 µM | 100 µM (≈ 133 µg/mL)
CNC(=O)[C@H]1NC(=O)[C@H]2NC(=O)[C@H](NC(=O)[C@@H]3NC(=O)[C@H](CC(N)=O)NC(=O)[C@H](NC(=O)[C@@H](CC(C)C)NC)[C@H](O)c4ccc(c(Cl)c4)Oc4cc3cc(c4O[C@@H]3O[C@H](CO)[C@@H](O)[C@H](O)[C@H]3O[C@H]3C[C@](C)(N)[C@@H](O)[C@H](C)O3)Oc3ccc(cc3)[C@H]2O[C@H]2C[C@](C)(N)[C@@H](O)[C@H](C)O2)c2ccc(O)c(c2)-c2c(O)cc(O)cc21 | > 500 µM | > 500 µM | > 500 µM | > 250 µM | > 250 µM |  | 
CCCCc1ccc(CNCc2c(O)cc3c(c2O)-c2cc(ccc2O)C2NC(=O)C4NC(=O)C5NC(=O)C(Cc6ccc(c(Cl)c6)Oc6cc4cc(c6O)Oc4ccc(cc4Cl)C(O)C(NC2=O)C(=O)N[C@H]3C(=O)O)NC(=O)C(NC(=O)OC(C)(C)C)c2ccc(O)c(c2)Oc2cc(O)cc5c2)cc1 (stereo not given in full) |  |  | 60 µM | 8.3 µM | 20 µM | 7.6 µM | > 100 µM
O=C(NC1C(=O)NC2Cc3ccc(c(Cl)c3)Oc3cc4cc(c3O)Oc3ccc(cc3Cl)C(O)C3NC(=O)C(NC(=O)C4NC(=O)C(NC2=O)c2cc(O)cc(c2)Oc2cc1ccc2O)c1ccc(O)c(c1)-c1c(O)cc(O)cc1[C@H](C(=O)O)NC3=O)OCC1c2ccccc2-c2ccccc21 (stereo not given in full) |  |  | 114 µM | 15 µM | 17 µM | 10 µM | 100 µM (≈ 142 µg/mL)
CC(C)CC(C(=O)NC1C(=O)NC(CC(N)=O)C(=O)NC2C(=O)NC3C(=O)NC(C(=O)N[C@@H](C(=O)O)c4cc(O)c(CN5CCN(Cc6ccc(-c7ccccc7)cc6)CC5)c(O)c4-c4cc3ccc4O)C(O)c3ccc(cc3)Oc3cc2cc(c3O)Oc2ccc(cc2Cl)C1O)N(C)C(=O)OC(C)(C)C (stereo not given in full) |  |  | > 100 µM | 4.5 µM | 4.5 µM | 8.4 µM | > 100 µM
CCCCCCCCCCCCCCCCCCNCc1c(O)cc2c(c1O)-c1cc(ccc1O)C1NC(=O)C3NC(=O)C4NC(=O)C(Cc5ccc(c(Cl)c5)Oc5cc3cc(c5O)Oc3ccc(cc3Cl)C(O)C(NC1=O)C(=O)N[C@H]2C(=O)O)NC(=O)C(N)c1ccc(O)c(c1)Oc1cc(O)cc4c1 (stereo not given in full) |  |  | 22 µM | 7.8 µM | 4.5 µM | 1.7 µM | 100 µM (≈ 148 µg/mL)
NC1Cc2ccc(c(Cl)c2)Oc2cc3cc(c2O)Oc2ccc(cc2Cl)C(O)C2NC(=O)C(NC(=O)C3NC(=O)C(c3cc(O)cc(Oc4cc(C5NC(=S)N(c6ccccc6)C5=O)ccc4O)c3)NC1=O)c1ccc(O)c(c1)-c1c(O)cc(O)cc1[C@H](C(=O)O)NC2=O (stereo not given in full) |  |  | > 250 µM | 37 µM | 15 µM | 27 µM | > 100 µM
CCCCCCCCCCCCCCCCCCNCc1c(O)cc2c(c1O)-c1cc(ccc1O)C1NC(=O)C3NC(=O)C4NC(=O)C(Cc5ccc(c(Cl)c5)Oc5cc3cc(c5O)Oc3ccc(cc3Cl)C(O)C(NC1=O)C(=O)N[C@H]2C(=O)NC)NC(=O)C(N)c1ccc(O)c(c1)Oc1cc(O)cc4c1 (stereo not given in full) |  |  | 60 µM | 6 µM | 2.5 µM | 4.7 µM | 100 µM (≈ 149 µg/mL)
COC(=O)[C@H]1NC(=O)C2NC(=O)C(NC(=O)[C@@H]3NC(=O)[C@H]4NC(=O)[C@H](NC(=O)[C@H](N)c5ccc(O)c(c5)Oc5cc4cc(O)c5C)[C@H](O)c4ccc(cc4)Oc4cc3cc(c4O)Oc3ccc(cc3)[C@H]2O[C@@H]2C[C@@H](N)[C@@H](O)[C@@H](C)O2)c2ccc(O)c(c2)-c2c(O)cc(O)cc21 |  |  | > 100 µM | > 250 µM | > 50 µM | 52 µM | > 100 µM
NC1C(=O)NC2Cc3ccc(c(Cl)c3)Oc3cc4cc(c3O)Oc3ccc(cc3Cl)C(O)C(C(=O)O)NC(=O)C(c3ccc(O)c(-c5c(O)cc(O)cc5[C@@H](N)C(=O)O)c3)NC(=O)C4NC(=O)C(NC2=O)c2cc(O)cc(c2)Oc2cc1ccc2O (stereo not given in full) |  |  | > 250 µM | 32 µM | 22 µM | 14 µM | > 100 µM
O=C(NC1C(=O)NC2Cc3ccc(c(Cl)c3)Oc3cc4cc(c3O)Oc3ccc(cc3Cl)C(O)C3NC(=O)C(NC(=O)C4NC(=O)C(NC2=O)c2cc(O)cc(c2)Oc2cc1ccc2O)c1ccc(O)c(c1)-c1c(O)cc(O)cc1[C@H](C(=O)O)NC3=O)OCc1ccccc1 (stereo not given in full) |  |  | > 250 µM | 8 µM | 12 µM | 11 µM | > 100 µM
CNC(=O)[C@@H]1NC(=O)C2NC(=O)C(NC(=O)C3NC(=O)C4NC(=O)C(Cc5ccc(c(Cl)c5)Oc5cc3cc(c5O)Oc3ccc(cc3Cl)C2O)NC(=O)C(NC(=O)OC(C)(C)C)c2ccc(O)c(c2)Oc2cc(O)cc4c2)c2ccc(O)c(c2)-c2c(O)cc(O)cc21 (stereo not given in full) |  |  | 229 µM | 17 µM | 13 µM | 11 µM | > 100 µM
CC(C)(C)OC(=O)NC1C(=O)NC2Cc3ccc(c(Cl)c3)Oc3cc4cc(c3O)Oc3ccc(cc3Cl)C(O)C3NC(=O)C(NC(=O)C4NC(=O)C(NC2=O)c2cc(O)cc(c2)Oc2cc1ccc2O)c1ccc(O)c(c1)-c1c(O)cc(O)cc1[C@H](C(=O)O)NC3=O (stereo not given in full) |  |  | > 250 µM | 20 µM | 13 µM | 12 µM | > 100 µM
NC(=O)C[C@@H]1NC(=O)C(N)C(O)c2ccc(c(Cl)c2)Oc2cc3cc(c2O)Oc2ccc(cc2)C(O)C2NC(=O)C(NC(=O)C3NC1=O)c1ccc(O)c(c1)-c1c(O)cc(O)cc1[C@H](C(=O)O)NC2=O (stereo not given in full) |  |  | > 250 µM | > 250 µM | 115 µM | > 100 µM | > 100 µM
